CHO parental Ca: counter-screen for OX1R antagonists: effect in parental CHO cells | parental CHO-K1, ATP-induced calcium, Fluo-8 fluorescence | 330,000 compounds, 0.63% hits | inhibition, % at 5.6 µM;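 active = inhibition above that plate's mean sample inhibition plus 3 SD, cut at about 26% in these data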
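test system = CHO parental line | reagent = ATP stimulus | measured by = intracellular calcium via Fluo-8 no-wash fluorescent dye | control set = ATP and no-ATP DMSO wells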
TAAR1 agonist: agonists of human TAAR1; CHO RD-HGA16 TAAR1, Fluo-8 calcium fluorescence; vehicle wells 0%, saturating PEA agonist 100%; activation, % at 3 µM; 360,000 compounds, 0.99% hits; AID 624467;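 active = activation above the mean activation of all test compounds in the run plus 3 SD, cut at about 38% in these data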
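System: CHO-derived RD-HGA16 cells with stable Gα16 and human TAAR1 / Times: 17-24 h plating, Fluo-8 75 min 37 °C, 30 min RT / Technique: calcium-sensitive Fluo-8 signal, excitation 470-495, emission 515-575 nm / Measure: % activation relative to PEA EC100 response / Benchmarks: DMSO and PEA EC100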
OX1R antag-1: antagonists of human orexin 1 receptor (OX1R); AID 485270; inhibition, % at 6.6 µM; OX1R-expressing cells, FRET antagonist read-out; O43613; 330,000 compounds, 1.8% hits; in the data active = inhibition mostly above about 38%, no sharp cut-off; inactive = mostly below about 40%
Target sequence (O43613 whole entry, looked up): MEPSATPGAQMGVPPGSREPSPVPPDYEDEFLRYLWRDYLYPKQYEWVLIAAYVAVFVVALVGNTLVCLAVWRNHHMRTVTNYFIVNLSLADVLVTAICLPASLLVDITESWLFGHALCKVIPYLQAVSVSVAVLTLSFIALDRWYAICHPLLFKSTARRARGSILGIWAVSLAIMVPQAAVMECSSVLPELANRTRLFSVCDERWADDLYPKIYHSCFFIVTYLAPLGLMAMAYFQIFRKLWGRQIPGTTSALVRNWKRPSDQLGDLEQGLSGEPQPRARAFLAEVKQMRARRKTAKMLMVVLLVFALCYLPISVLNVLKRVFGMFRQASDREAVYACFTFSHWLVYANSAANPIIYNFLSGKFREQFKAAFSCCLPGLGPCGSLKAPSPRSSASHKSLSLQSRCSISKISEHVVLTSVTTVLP
OX1R antag-2: human HCRTR1 antagonism | O43613 | inhibition, % at 5 µM | CHO/OX1R cells, Fluo-8 calcium fluorescence, orexin A | 330,000 compounds, 0.43% hits;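 active = inhibition above its plate's threshold, mean inhibition of all tested compounds on the plate plus 3 SD, cut at about 37% in these data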
TAAR1 antagonist: antagonists of human TAAR1 | CHO RD-HGA16 TAAR1, Fluo-8 calcium fluorescence, antagonist | inhibition, % at 3 µM | 360,000 compounds, 1.5% hits;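 active = inhibition above a per-plate cutoff, the mean inhibition of test compounds on that plate plus 3 SD, cut at about 49% in these data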
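System: CHO RD-HGA16 cells bearing hTAAR1. Reagent: EC80 β-phenethylamine stimulus. Schedule: seeding 17-24 h prior, 75-min 37 °C, 30-min RT dye loading. Signal: Fluo-8 intracellular calcium dye fluorescence, real-time kinetic reads. Read-out: % inhibition from peak post-agonist over basal fluorescence ratio. Benchmarks: vehicle wells and EC80 agonist wells. Replicates: n of 1.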
nonsel antag count: counter-screen for TAAR1 antagonists: nonselective antagonists. shares compounds with TAAR1 antagonist. inhibition, % at 3 µM. counterscreen cell line, calcium fluorescence, antagonist mode. 2,400 compounds, 77% hits; in the data active = inhibition above about 22%;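 note: CHO-Ga16 host cells stimulated with ATP at an EC80 level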
TAAR1 antag conf: human TAAR1 antagonism, confirmed | shares compounds with TAAR1 antagonist | TAAR1-expressing cells, fluorescence antagonist read-out | inhibition, % at 3 µM | 2,400 compounds, 40% hits | AID 651785; in the data active = inhibition above about 49%;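 note: CHO-Ga16 host cells challenged with agonist PEA near its EC80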
Ga16 nonsel ag: counter-screen for TAAR1 antagonists: nonselective Ga16 agonists. shares compounds with TAAR1 antagonist. Ga16-expressing cells, calcium fluorescence, agonist counterscreen. 2,400 compounds, 18% hits. activation, % at 3 µM. AID 651953; in the data active = activation above about 12%
TAAR1 ag counter: counter-screen for human TAAR1 antagonists: TAAR1 agonists; shares compounds with TAAR1 antagonist; hTAAR1 cell line, fluorescence activation, agonist mode; activation, % at 3 µM; 2,400 compounds, 2% hits; AID 651955; in the data active = activation above about 37%;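 note: CHO cells stably expressing TAAR1 with calcium dye readout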
A number is an active result; . = inactive; / = not tested or not shown. Sampled rows, rich in hits. Any-hit rate of the full collection: about 3.9%.

SMILES	CHO parental Ca	TAAR1 agonist	OX1R antag-1	OX1R antag-2	TAAR1 antagonist	nonsel antag count	TAAR1 antag conf	Ga16 nonsel ag	TAAR1 ag counter
CC(=O)c1ccc(NC(=O)c2ccc(NC(=O)CCS(=O)(=O)c3cccs3)cc2)cc1	.	.	.	.	86	40	64	15	.
COC(=O)c1cc2c(c3c4cc(F)ccc4n(C(=O)c4ccccc4)c13)C(=O)N(Cc1ccco1)C2	/	.	/	/	68.1	26.0	.	.	.
Cc1ccccc1NC(=O)Cc1nc(CSc2nnc(-c3ccc4c(c3)OCO4)o2)cs1	.	.	.	.	55.0	25.3	.	.	.
O=C(c1oc2ccccc2c1CSCc1ccccc1)N1CCN(c2ncccn2)CC1	.	.	.	.	64.9	29.8	.	.	.
COc1ccc(C(=O)Nc2cccc(NC(=O)c3cccs3)c2)cc1OC	.	.	75	.	62	26	.	.	.
N#Cc1c(-c2ccccc2)cc2nc3ccccc3n2c1N	.	.	.	.	.	/	/	/	/
O=C(/C=N/O)NCc1ccncc1	.	.	.	.	.	/	/	/	/
C=CCn1c(SCC(N)=O)nnc1-c1cccc(Br)c1	.	.	.	.	.	/	/	/	/
CCOC(=O)C1CCCN(C(=O)c2cc(C#N)cs2)CC1 (stereo unspecified)	/	.	/	/	.	/	/	/	/
Cc1ccc(S(=O)(=O)N2CCOC2CNC(=O)C(=O)NCCCc2ccccc2)cc1 (stereo unspecified)	.	.	.	.	.	/	/	/	/
CN(C)S(=O)(=O)c1cccc(NC(=O)c2c[nH]c3ccccc23)c1	.	.	.	.	55.6	23.8	61.1	.	53.9
CSCC[C@@H](CO)NC(=O)[C@H]1O[C@@H](n2ccc(=O)[nH]c2=O)[C@H](O)[C@@H]1O	/	.	/	/	.	/	/	/	/
Cc1ccccc1Cn1nc(C)c(NC(=O)c2sc3ccccc3c2Cl)c1C	.	.	.	.	55.3	26.1	.	.	.
CCOc1ccccc1NC(=O)Nc1ccsc1C(=O)OC	.	.	.	.	.	/	/	/	/
CCc1ccc(CNC(=O)C2CCN(S(=O)(=O)N3CCCCC3)CC2)cc1	/	.	/	/	.	/	/	/	/
Cc1ccc(C(=O)OCC(=O)Nc2ccccc2)cc1NC(=O)c1ccco1	.	.	.	.	.	/	/	/	/
Cc1ncsc1CCC(=O)N1CCCC(C(=O)c2ccc3c(c2)OCO3)C1 (stereo unspecified)	.	.	.	.	.	/	/	/	/
CCCc1cc(=O)[nH]c(SCc2cc(=O)oc3cc(C)c(C(C)C)cc23)n1	.	.	.	.	103.4	.	.	.	.
O=C(Nc1nc2ccccc2s1)C1c2ccccc2Oc2ccccc21	.	.	.	.	.	/	/	/	/
CC(C)(C)c1nnc(N/N=C/c2ccccc2)n(N)c1=O	.	.	.	.	59	30	52	.	.
COC(=O)c1[nH]c2ccccc2c1NC(=O)CN1CCN(c2cccc(Cl)c2)CC1	.	.	.	.	61.6	30.4	.	.	.
O=C(Nc1ccc(-c2cn3ccsc3n2)cc1)c1ccc(F)c(S(=O)(=O)N2CCOCC2)c1	.	.	.	.	91.1	39.0	74.9	11.6	.
O=C(c1ccc(N2CN(C(=O)c3ccco3)c3nc4ccccc4nc32)cc1)N1CCOCC1	.	.	.	.	53.5	.	.	.	.
O=C(O)CSc1ncnc2nc[nH]c12	.	.	.	.	.	/	/	/	/
CCOc1ccccc1NC(=O)Nc1ccc(Br)cc1C	.	.	.	.	.	/	/	/	/
SMILES	CHO parental Ca	TAAR1 agonist	OX1R antag-1	OX1R antag-2	TAAR1 antagonist	nonsel antag count	TAAR1 antag conf	Ga16 nonsel ag	TAAR1 ag counter
COc1cccc(-c2cccc3c4c([nH]c23)[C@@H]2C[C@H]3[C@@H](C(=O)N2CC4)[C@H](C)ON3C)c1	/	.	/	/	52.7	22.2	.	.	.
C=CC[C@@H](CC(=O)N[C@H](CO)Cc1ccccc1)C(=O)NC[C@H](OC(=O)[C@@H](CC=C)Cc1ccc(F)cc1)c1ccccc1	.	.	.	.	69	30	56	.	.
O=C(N/N=C/c1ccccc1F)c1cccc(NC(=O)c2ccccc2Cl)c1	.	.	.	.	59.1	29.2	52.8	.	.
COc1cc(CN2C[C@@H](CO)O[C@@H](n3cnc4c(NC5CCCC5)ncnc43)C2)cc(OC)c1OC	/	.	/	/	.	/	/	/	/
O=C(OCn1ncc(Cl)c(Cl)c1=O)c1ccc(C(F)(F)F)cc1	/	.	/	/	66	35	.	.	.
O=C(CN(c1ccc2c(c1)OCCO2)S(=O)(=O)c1ccccc1)NCc1ccc(Cl)cc1	.	.	.	.	75	26	62	.	.
CC(=O)c1sc(NC(=O)c2cccc(C)c2)nc1C	.	.	.	.	.	/	/	/	/
Cn1cnc(S(=O)(=O)N2CCCCC2c2cc(C(=O)Nc3cccc4c3CCCC4)no2)c1 (stereo unspecified)	/	.	/	/	.	/	/	/	/
C=CCn1c(SCc2c(C)noc2C)nc2cc(C(=O)O)ccc2c1=O	.	.	.	.	76	.	.	.	.
COc1cc(/C=N/NC(=O)CSc2nc3ccccc3n2C)cc(OC)c1OC	.	.	.	.	.	/	/	/	/
Cc1ccc(C)c(Nc2cc(C(=O)NCc3cccnc3)c3ccccc3n2)c1	.	.	.	.	50	22	.	.	.
COc1ccc(S(=O)(=O)N(C)C[C@@H]2OCCCC[C@H](C)Oc3ccc(NC(=O)Nc4ccc(C(F)(F)F)cc4)cc3C(=O)N([C@H](C)CO)C[C@H]2C)cc1	/	.	/	/	.	/	/	/	/
CCc1c(-c2cccc(OC)c2)ncn1Cc1cccc(-c2ccccc2)c1	/	.	/	/	.	/	/	/	/
COCCCNC(=O)c1ccc2c(c1)nc(C)n2-c1cccc(C)c1	.	.	.	.	.	/	/	/	/
O=C1NC(c2ccccc2)N=C2Oc3ccccc3C=C12 (stereo unspecified)	/	.	/	/	.	/	/	/	/
CCNC(=S)N1CCN(c2nc(-c3cccc(OC)c3)cs2)CC1	.	.	.	.	.	/	/	/	/
COCCN(Cc1ccccc1)C(=O)c1cc(-c2ccc(OC)c(OC)c2)nc2ccccc12	.	.	.	.	62.2	26.1	.	.	.

Screening results as filed in PubChem.
